Experimental data: article PMC6465157 (Chemical research in toxicology, 2019)
Read-outs that look alike come from different tables or passages of the source.

What was measured:
[1] = assay type: in vivo, mice
Method in brief: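 Whole blood was taken 1 to 48 h after a single oral gavage (6.63 mg/kg in corn oil). Hydroxylated metabolites were methylated, and all analytes were run by GC with 63Ni-µECD on an SPB-1 column (60 m × 250 µm × 0.25 µm). The oven ran from 100 °C to 280 °C; injector was 280 °C, detector 300 °C, helium 1.0 mL/min. A PCB congener internal standard served as volume corrector.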

[2] = assay type: in vivo, mice; remark: listed apart in the source
Method in brief: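 Blood extracts were dried under nitrogen. Headspace was sampled by SPME with a 100 µm PDMS fiber for 60 min at 60 °C, then desorbed in the injector for 5 min. Atropisomers were separated by GC-µECD with injector and detector at 250 °C and helium at 3.0 mL/min. The parent was measured on Chirasil-Dex at all time points from 1 to 48 h. Hydroxylated metabolites were measured at 5 h only, on Chirasil-Dex or CycloSil-B columns. Enantiomeric fractions were reported, n = 3–6.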

[3] = prior study, 30 mg/kg body weight, cited from earlier work
[4] = system: mice; experiment: Daily animal welfare-assessments of exposed mice; assay type: in vivo; settings: 6.63 mg/kg body weight in corn oil by oral gavage, up to 48 h
Method in brief: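 Male and female mice (8 weeks ± 2 days) with liver-specific cpr deletion and congenic wild-type mice were housed at 22 ± 2 °C on a 12 h light-dark cycle with diet and water ad libitum. They were randomised to a single gavage of test compound (6.63 mg/kg; 18.4 µmol/kg) in corn oil (10 mL/kg) or to corn oil alone. Lab personnel assessed welfare daily.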

[5] = 5 h time point, all four exposure groups (M-KO, M-WT, F-KO, F-WT)
[6] = 5 h time point, all exposure groups

SMILES: Oc1c(Cl)cc(Cl)c(-c2c(Cl)ccc(Cl)c2Cl)c1Cl [3–150, 2,2′,3′,4,6,6′-Hexachlorobiphenyl-3-ol]
- Detection in whole blood [1, 5]: detected

SMILES: Oc1c(O)c(Cl)c(-c2c(Cl)ccc(Cl)c2Cl)c(Cl)c1Cl [4,5–136, 4,5-dihydroxy-2,2′,3,3′,6,6′-hexachlorobiphenyl]
- Detection in whole blood [1, 5]: detected

SMILES: Oc1cc(Cl)c(-c2c(Cl)ccc(Cl)c2Cl)c(Cl)c1Cl [4–136, 2,2′,3,3′,6,6′-hexachlorobiphenyl-4-ol]
- Detection in whole blood [1, 5]: detected

SMILES: Oc1cc(Cl)c(Cl)c(-c2c(Cl)ccc(Cl)c2Cl)c1Cl [5–136, 2,2′,3,3′,6,6′-hexachlorobiphenyl-5-ol]
- Detection in whole blood [1, 5]: detected

SMILES: Oc1cc(Cl)c(Cl)c(-c2c(Cl)ccc(Cl)c2Cl)c1Cl [E1-5–136]
- Atropisomeric enrichment in whole blood [2, 6]: enriched

SMILES: Oc1cc(Cl)c(-c2c(Cl)ccc(Cl)c2Cl)c(Cl)c1Cl [E2-4–136]
- Atropisomeric enrichment in whole blood [2, 6]: enriched

SMILES: Clc1ccc(Cl)c(-c2c(Cl)ccc(Cl)c2Cl)c1Cl [E2-(+)-PCB 136]
- Atropisomeric enrichment in whole blood ([2]; all samples, 1 to 48 h, male and female KO and WT mice): enriched

SMILES: Clc1ccc(Cl)c(-c2c(Cl)ccc(Cl)c2Cl)c1Cl [PCB 136, 2,2’,3,3’,6,6’-hexachlorobiphenyl]
- Detection in whole blood ([1]; all time points investigated (1 to 48 h), oral racemic PCB 136 6.63 mg/kg): detected
- Enantiomeric fraction (EF) of PCB 136 ([3]; F-WT mice): 0.63 ± 0.06
- Enantiomeric fraction (EF) of PCB 136 ([3]; M-WT mice (so in the source)): 0.66 ± 0.03
- Adverse outcomes in daily animal welfare-assessments [4]: no adverse outcomes were observed
